Measured values: ChEMBL document CHEMBL1128509, “A novel type of retinoic acid receptor antagonist: synthesis and structure-activity relationships of heterocyclic ring-containing benzoic acid derivatives” (J Med Chem, 1995)
Activity calls are given as the source filed them. The calls are words filed in the database; no cut-off is given here.

Experiments:
HL-60 = test: Concentration inhibiting the differentiation-inducing activity of all-trans-retinoic acid (ATRA)(1*10e-8M) in human promyelocytic leukemia cells; format: functional, cell-based
Method in brief: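 HL-60 cells at 1 × 10^5 cells/mL, 1 mL/well, exposed to ATRA (1.0 × 10^-8 M) plus graded test compound concentrations; 5 days in 5% CO2/air. Cells stained with FITC anti-CD11b, fixed in 0.2% paraformaldehyde, and analysed by flow cytometry for % CD11b-positive cells. IC50 read from activity vs log compound concentration plots; mean of two experiments.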

[1] = The concentration required to inhibit the binding of [3H]ATRA to retinoic acid receptor in human promyelocytic leukemia cells
Homo sapiens = organism: Homo sapiens; test: Differentiation-inducing activity of the compound. ED1/3 value was obtained from the percentage of the differentiated cells (CD11b-positive cells); No activity at concentrations below 3.0e-6M; format: functional
[2] = Differentiation-inducing activity of the compound. ED1/3 value was obtained from the percentage of the differentiated cells (CD11b-positive cells).; format: functional, Homo sapiens
Method in brief: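 Human promyelocytic leukemia HL-60 cells were exposed to compound alone and scored for differentiation toward mature granulocytes. The read-out was the percentage of CD11b-positive (differentiated) cells, and ED1/3 was derived from these percentages. Activity was judged at concentrations below 3.0 × 10^-6 M. Values are the mean of two experiments.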

SMILES	IC50 (HL-60)	IC50 [1]	ED1/3 (Homo sapiens)	ED1/3 [2]
CC(C)Oc1cc2c(cc1-c1ccccc1)CCc1c(-c3ccc(C(=O)O)cc3)cn(Cc3cccnc3)c1-2	300 nM	30 nM		
COc1cc2c(cc1C(C)C)CCc1c(-c3ccc(C(=O)O)cc3)cn(Cc3cccnc3)c1-2	170 nM	22 nM		
CC1(C)CCC(C)(C)c2cc3c(cc21)CCc1c(-c2ccc(C(=O)O)cc2)n[nH]c1-3		17 nM	inactive	
CC1(C)CCC(C)(C)c2cc3c(cc21)OCc1c(-c2ccc(C(=O)O)cc2)cn(Cc2cccnc2)c1-3	100 nM	19 nM		
CC1(C)CCOc2cc3c(cc21)CCc1c(-c2ccc(C(=O)O)cc2)cn(Cc2cccnc2)c1-3	1600 nM	> 50 nM		
CC1(C)CCC(C)(C)c2cc3c(cc21)CCc1c(-c2ccc(C(=O)O)cc2)csc1-3	2400 nM	> 5 nM		
Cn1cc(-c2ccc(C(=O)O)cc2)c2c1-c1cc3c(cc1CC2)C(C)(C)CCC3(C)C	200 nM	> 50 nM		
CC1(C)CCC(C)(C)c2cc3c(cc21)CCc1c(-c2ccc(C(=O)O)cc2)cnnc1-3	> 3000 nM	> 50 nM		
CC1(C)CCC(C)(C)c2cc(-c3cc(-c4ccc(C(=O)O)cc4)[nH]n3)ccc21		19 nM		900 pM
CC1(C)CCC(C)(C)c2cc3c(cc21)CCc1c(-c2ccc(C(=O)O)cc2)cn(CC24CC5CC(CC(C5)C2)C4)c1-3	> 3000 nM	> 50 nM		
Cn1nc(-c2ccc(C(=O)O)cc2)c2c1-c1cc3c(cc1CC2)C(C)(C)CCC3(C)C		16 nM	inactive	
CC1(C)Cc2c(-c3ccc(C(=O)O)cc3)cn(Cc3cccnc3)c2-c2cc3c(cc21)C(C)(C)CCC3(C)C	1000 nM	> 50 nM		
CC1(C)CCC(C)(C)c2cc3c(cc21)CCc1c(-c2ccc(C(=O)O)cc2)cn(CCc2ccccn2)c1-3	1300 nM	16 nM		
CC1(C)CCC(C)(C)c2cc3c(cc21)CCc1c(-c2ccc(C(=O)O)cc2)ccnc1-3	> 3000 nM	> 50 nM		
CCCCCn1cc(-c2ccc(C(=O)O)cc2)c2c1-c1cc3c(cc1CC2)C(C)(C)CCC3(C)C	520 nM	19 nM		
CC1(C)CCC(C)(C)c2cc3c(cc21)CCc1c(-c2ccc(C(=O)O)cc2)c[nH]c1-3	> 3000 nM	32 nM		
Cn1nc2c(c1-c1ccc(C(=O)O)cc1)CCc1cc3c(cc1-2)C(C)(C)CCC3(C)C		80 nM	inactive	
CC1(C)CCC(C)(C)c2cc3c(cc21)CCc1c(-c2ccc(C(=O)O)cc2)coc1-3	300 nM	> 50 nM		

Further compounds by falling IC50 [1], results first:

IC50 (HL-60)	IC50 [1]	SMILES	ED1/3 (Homo sapiens)	ED1/3 [2]
360 nM	14 nM	CC1(C)CCC(C)(C)c2cc3c(cc21)CCc1c(-c2ccc(C(=O)O)cc2)cn(C2CC2)c1-3		
1100 nM	13 nM	CC1(C)CCSc2cc3c(cc21)CCc1c(-c2ccc(C(=O)O)cc2)cn(Cc2cccnc2)c1-3		
77 nM	11 nM	CC1(C)CCC(C)(C)c2cc3c(ccc4c(-c5ccc(C(=O)O)cc5)cn(Cc5cccnc5)c43)cc21		
650 nM	5.6 nM	COc1ccncc1-n1cc(-c2ccc(C(=O)O)cc2)c2c1-c1cc3c(cc1CC2)C(C)(C)CCC3(C)C		
78 nM	4.7 nM	CC1(C)CCC(C)(C)c2cc3c(cc21)CCCc1c(-c2ccc(C(=O)O)cc2)cn(Cc2cccnc2)c1-3		
540 nM	4.5 nM	CC1(C)CCC(C)(C)c2cc3c(cc21)CCc1c(-c2ccc(C(=O)O)cc2)cn(Cc2cccs2)c1-3		
37 nM	3.7 nM	Cc1cc2c(cc1OC(C)C)-c1c(c(-c3ccc(C(=O)O)cc3)cn1Cc1cccnc1)CC2		
51 nM	3.4 nM	CC1(C)CCC(C)(C)c2cc3c(cc21)CCc1c(-c2ccc(C(=O)O)cc2)cn(Cc2ccco2)c1-3		
490 nM	3.2 nM	CC1(C)CCC(C)(C)c2cc3c(cc21)CCc1c(-c2ccc(C(=O)O)cc2)cn(-c2cnccc2Cl)c1-3		
230 nM	2.9 nM	CC(C)Oc1cc2c(cc1Cl)CCc1c(-c3ccc(C(=O)O)cc3)cn(Cc3cccnc3)c1-2		
84 nM	2.3 nM	CC1(C)CCC(C)(C)c2cc3c(cc21)CCc1c(-c2ccc(C(=O)O)cc2)cn(Cc2ccncc2)c1-3		
56 nM	1.5 nM	CC1(C)CCC(C)(C)c2cc3c(cc21)CCc1c(-c2ccc(C(=O)O)cc2)nn(Cc2ccccc2)c1-3		
210 nM	1.2 nM	CC1(C)CCC(C)(C)c2cc3c(cc21)CCc1c(-c2ccc(C(=O)O)cc2)cn(Cc2ccccc2)c1-3		
69 nM	0.97 nM	CC(C)Oc1cc2c(cc1C(C)C)CCc1c(-c3ccc(C(=O)O)cc3)cn(Cc3cccnc3)c1-2		
1.3 nM	0.91 nM	CC1(C)CCC(C)(C)c2cc3c(cc21)CCc1c(-c2ccc(C(=O)O)cc2)nn(Cc2cccnc2)c1-3		
	0.63 nM	CC1=C(/C=C/C(C)=C/C=C/C(C)=C/C(=O)O)C(C)(C)CCC1 [TRETINOIN]		340 pM
33 nM	0.59 nM	CC1(C)CCC(C)(C)c2cc3c(cc21)CCc1c(-c2ccc(C(=O)O)cc2)cn(-c2cccnc2)c1-3		
4.9 nM	0.34 nM	CC1(C)CCC(C)(C)c2cc3c(cc21)CCc1c(-c2ccc(C(=O)O)cc2)cn(Cc2cccnc2)c1-3		
5.6 nM	0.16 nM	CC1(C)CCC(C)(C)c2cc3c(cc21)SCc1c(-c2ccc(C(=O)O)cc2)cn(Cc2cccnc2)c1-3		
17 nM	0.14 nM	CC1(C)CCC(C)(C)c2cc3c(cc21)CCc1c(-c2ccc(C(=O)O)cc2)cn(Cc2ccccn2)c1-3		
